ChEMBL document CHEMBL4619765 (J Nat Prod, 2020)
pEC50, pIC50: −log10 of the molar value. Active and inactive are the calls of the source. No cut-off for these calls is given here.

Columns and labels:
[1] = Inhibition of complex 1 in bovine heart mitochondrial membranes in presence of NADH; design: species or system Bos taurus
[2] = test system: LNCaP; experiment: Cytotoxicity against human LNCAP cells; type: functional; conditions: read-out: ED50 (the source's name)
[3] = test system: LNCaP C4-2; experiment: Antiproliferative activity against human C4-2 cells at 1 uM after 150 hrs; type: functional, cell-based
In short: (§1)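 Seeded at 1,000 cells/well in RPMI 1640 with 10% FBS, 25 mM HEPES and 1 mM pyruvate; after 24 h, 1 μM rotenoid (ethanolic stock diluted in medium) or ethanol-only control added. Growth followed by live-cell imaging as confluence (% well area covered) until untreated control reached confluence; value at 150 h of treatment. Eight replicates per condition, mean ± S.E.M.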

[4] = test system: LNCaP C4-2B; experiment: Cytotoxicity against human C4-2B cells assessed as reduction in cell count at 1 uM after 48 hrs by acridine orange/DAPI staining based assay; type: functional
In short: (§2)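 Cells trypsinized, pelleted, resuspended in PBS and stained with acridine orange/DAPI; viability and cell count read on an NC-3000 image cytometer. n = 4 treated, n = 10 control; mean ± S.E.M.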

[5] = test system: PNT2; experiment: Inhibition of cell proliferation in human PNT2 cells at 1 uM after 150 hrs; type: cell-based; conditions: pnt2, 150 h; in short: as §1
[6] = test system: LNCaP C4-2; experiment: Cytotoxicity against human C4-2 cells assessed as reduction in cell count at 1 uM after 48 hrs by acridine orange/DAPI staining based assay; type: functional; in short: as §2
[7] = test system: PNT2; experiment: Cytotoxicity against human PNT2 cells assessed as reduction in cell viability at 1 uM after 48 hrs by acridine orange/DAPI staining based assay; conditions: pnt2, 48 h; in short: as §2
[8] = test system: LNCaP C4-2B; experiment: Antiproliferative activity against human C4-2B cells at 1 uM after 150 hrs; type: functional, cell-based; in short: as §1
[9] = test system: LNCaP C4-2B; experiment: Cytotoxicity against human C4-2B cells assessed as reduction in cell viability at 1 uM after 48 hrs by acridine orange/DAPI staining based assay; type: functional; in short: as §2
[10] = test system: PNT2; experiment: Cytotoxicity against human PNT2 cells assessed as reduction in cell count at 1 uM after 48 hrs by acridine orange/DAPI staining based assay; conditions: pnt2, 48 h; in short: as §2
[11] = test system: LNCaP C4-2; experiment: Cytotoxicity against human C4-2 cells assessed as reduction in cell viability at 1 uM after 48 hrs by acridine orange/DAPI staining based assay; type: functional; in short: as §2
[12] = test system: LNCaP C4-2B; experiment: Inhibition of complex 1 in human C4-2B cells assessed as reduction in oxygen rate at 1 uM incubated for 1 hr followed by rotenone and antimycin addition; type: cell-based
In short: (§3)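 Cells seeded at 20,000/well on poly-L-lysine-coated Seahorse XF96 plates for 16 h, then moved into carbonate-free RPMI assay buffer (4.5 g/L glucose, pyruvate, GlutaMAX, pH 7.4). […] Rotenone-insensitive rate subtracted and traces normalized to 100% pre-addition. n = 6 treated, 16 controls; mean ± S.E.M.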

[13] = test system: LNCaP C4-2; experiment: Inhibition of complex 1 in human C4-2 cells assessed as reduction in oxygen rate at 1 uM incubated for 1 hr followed by rotenone and antimycin addition; type: cell-based; in short: as §3
[14] = test system: PNT2; experiment: Inhibition of complex 1 in human PNT2 cells assessed as reduction in oxygen rate at 1 uM incubated for 1 hr followed by rotenone and antimycin addition; type: cell-based; in short: as §3
[15] = test system: MEF; experiment: Cytotoxicity against PTEN-deficient MEF at 0.5 uM after 24 hrs by MTT assay relative to control; type: cell-based; conditions: mouse

Compound: C=C(C)C(=O)Cc1c(O)ccc2c1O[C@@H]1COc3cc(OC)c(OC)cc3[C@]1(O)C2=O
- pIC50 [1]: < 5.00

Compound: COc1cc2c(cc1OC)[C@@H]1[C@H](O)c3ccc4c(c3O[C@@H]1CO2)C=CC(C)(C)O4
- pIC50 [1]: 7.84

Compound: COc1cc2c(cc1OC)[C@]1(O)C(=O)c3ccc4c(c3O[C@@H]1CO2)C[C@H](C(C)(C)O)O4
- pIC50 [1]: < 5.00

Compound: COc1cc2c(cc1OC)[C@]1(O)C(=O)c3ccc4c(c3O[C@@H]1CO2)C=CC(C)(C)O4 [TEPHROSIN]
- pEC50 [2]: 6.15 to 6.52

Compound: COc1cc2c(cc1OC)[C@]1(O)[C@H](O)c3ccc4c(c3O[C@@H]1CO2)C[C@H](C(C)CO)O4 (mixture of isomers)
- pIC50 [1]: 5.53

Compound: COc1cc2c(cc1OC)[C@]1(O)[C@H](O)c3ccc4c(c3O[C@@H]1CO2)C[C@H](C(C)(C)O)O4
- pIC50 [1]: < 5.00

Compound: C=C(C)[C@H]1Cc2c(ccc3c2O[C@@H]2COc4cc(OC)c(OC)cc4[C@@H]2C3=O)O1 [ROTENONE]
- Activity [3]: Active
- Activity [4]: Active
- Activity [5]: Non-Toxic
- Activity [6]: Active
- Activity [7]: Non-Toxic
- Activity [8]: Active
- Activity [9]: inactive
- Activity [10]: Toxic
- Activity [11]: inactive

Compound: COc1cc2c(cc1OC)[C@@H]1C(=O)c3ccc4c(c3O[C@@H]1CO2)C[C@H](C(C)(C)O)O4 [DALPANOL]
- Activity [3]: Active
- inhibition [12]: Active
- inhibition [13]: Active
- Activity [5]: Non-Toxic
- pIC50 [1]: 6.19
- Activity [6]: Active
- Activity [7]: Non-Toxic
- Activity [8]: Active
- inhibition [14]: Active
- Activity [9]: inactive
- Activity [11]: inactive

Compound: C=C(C)C(=O)Cc1c(O)ccc2c1O[C@@H]1COc3cc(OC)c(OC)cc3[C@@H]1C2=O
- pIC50 [1]: 5.59

Compound: C=C(CO)[C@H]1Cc2c(ccc3c2O[C@@H]2COc4cc(OC)c(OC)cc4[C@]2(O)[C@@H]3O)O1
- pIC50 [1]: < 5.00

Compound: C=C(C)[C@H]1Cc2c(ccc3c2O[C@@H]2COc4cc(OC)c(OC)cc4[C@]2(O)C3=O)O1 [ROTENOLONE]
- pIC50 [1]: 6.89

Compound: COc1cc2c(cc1OC)[C@]1(O)C(=O)c3ccc4c(c3O[C@@H]1CO2)C[C@H](C(C)CO)O4 (mixture of isomers)
- pIC50 [1]: 5.45

Compound: COc1cc2c(cc1OC)[C@@H]1C(=O)c3ccc(O)c(CC=C(C)C)c3O[C@@H]1CO2 [ROTENONIC ACID]
- pIC50 [1]: 5.96

Compound: COc1cc2c(cc1OC)[C@@H]1C(=O)c3ccc4c(c3O[C@@H]1CO2)CC(O)C(C)(C)O4 (mixture of isomers)
- pIC50 [1]: 6.07

Compound: COc1cc2c(cc1OC)[C@@H]1[C@H](O)c3ccc4c(c3O[C@@H]1CO2)C[C@H](C(C)(C)O)O4
- pIC50 [1]: 6.12

Compound: COc1cc2c(cc1OC)[C@@H]1[C@H](O)c3ccc4c(c3O[C@@H]1CO2)C[C@H](C(C)(O)CO)O4 (mixture of isomers)
- pIC50 [1]: 5.34

Compound: COc1cc2c(cc1OC)[C@@H]1[C@H](O)c3ccc4c(c3O[C@@H]1CO2)C[C@H](C(C)CO)O4 (mixture of isomers)
- pIC50 [1]: 6.34

Compound: C=C(CO)[C@H]1Cc2c(ccc3c2O[C@@H]2COc4cc(OC)c(OC)cc4[C@]2(O)C3=O)O1 [DABINOL]
- pIC50 [1]: 5.42

Compound: COc1cc2c(cc1OC)[C@@H]1C(=O)c3ccc4c(c3O[C@@H]1CO2)C[C@H](C(C)CO)O4 (mixture of isomers)
- Activity [3]: Active
- inhibition [12]: Active
- inhibition [13]: Active
- Activity [4]: Active
- Activity [5]: Non-Toxic
- pIC50 [1]: 6.64
- Activity [6]: Active
- Activity [7]: Non-Toxic
- Activity [8]: Active
- inhibition [14]: Active
- Activity [9]: inactive
- Activity [11]: inactive

Compound: COc1cc2c(cc1OC)[C@@H]1C(=O)c3ccc4c(c3O[C@@H]1CO2)C[C@H](C(C)(O)CO)O4 (stereo not given in full)
- Activity [3]: Active
- inhibition [12]: Active
- inhibition [13]: Active
- Activity [5]: Non-Toxic
- pIC50 [1]: 5.74
- Activity [6]: Active
- Activity [7]: Non-Toxic
- Activity [8]: Active
- inhibition [14]: Active
- Activity [9]: inactive
- Activity [11]: inactive

Compound: COc1cc2c(cc1OC)[C@@H]1C(=O)c3ccc4c(c3O[C@@H]1CO2)CCC(C)(CO)O4 (mixture of isomers)
- pIC50 [1]: 6.71

Compound: COc1cc2c(cc1OC)[C@]1(O)C(=O)c3ccc4c(c3O[C@@H]1CO2)C[C@H](C(C)(O)CO)O4 (stereo not given in full)
- pIC50 [1]: < 5.00

Compound: COc1cc2c(cc1OC)[C@@H]1C(=O)c3ccc4c(c3O[C@@H]1CO2)C(O)C(O)C(C)(C)O4 (mixture of isomers)
- pIC50 [1]: 5.27

Compound: COc1cc2c(cc1OC)[C@]1(O)[C@H](O)c3ccc4c(c3O[C@@H]1CO2)C[C@H](C(C)(O)CO)O4 (stereo not given in full)
- pIC50 [1]: < 5.00

Compound: C=C(C)CCc1c(O)ccc2c1O[C@@H]1COc3cc(OC)c(OC)cc3[C@@H]1C2=O
- pIC50 [1]: 6.24

Compound: C=C(CO)[C@H]1Cc2c(ccc3c2O[C@@H]2COc4cc(OC)c(OC)cc4[C@@H]2[C@@H]3O)O1
- pIC50 [1]: 6.34

Compound: COc1cc2c(cc1OC)[C@@H]1C(=O)c3ccc4c(c3O[C@@H]1CO2)C=CC(C)(C)O4 [DEGUELIN]
- pIC50 [1]: 7.97
- Activity [15]: 70%

Compound: C=C(C)[C@H]1Cc2c(ccc3c2O[C@@H]2COc4cc(OC)c(OC)cc4[C@@H]2[C@@H]3O)O1
- pIC50 [1]: 7.94

Compound: COc1cc2c(cc1OC)[C@]1(O)[C@H](O)c3ccc4c(c3O[C@@H]1CO2)C=CC(C)(C)O4
- pIC50 [1]: 6.87

Compound: C=C(C)[C@H]1Cc2c(ccc3c2O[C@@H]2COc4cc(OC)c(OC)cc4[C@]2(O)[C@@H]3O)O1
- pIC50 [1]: 6.90
